Source: PubChem BioAssay
Compounds with a hit are over-represented: about 3.5% of the library has one in this group of screens.
RGS4 block: human RGS4 inhibition; P49798; HEK293 M3R/RGS4 inducible, Fluo-4 calcium flux; hits give high values; triggered by carbachol at its EC20; B-score at 10 µM; 310,000 compounds, 0.45% hits; AID 463165;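 active = B-score, a plate-corrected calcium signal, over three deviations above library mean, with baseline fluorescence within five deviations of library mean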;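 also: RGS4 expression induced by doxycycline in cells with stable M3 receptor; B-score is computed from the integrated fluorescence ratio over baseline after carbachol; higher B-score means a larger calcium signal and so more RGS4 inhibition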
Target sequence (P49798 whole entry, looked up): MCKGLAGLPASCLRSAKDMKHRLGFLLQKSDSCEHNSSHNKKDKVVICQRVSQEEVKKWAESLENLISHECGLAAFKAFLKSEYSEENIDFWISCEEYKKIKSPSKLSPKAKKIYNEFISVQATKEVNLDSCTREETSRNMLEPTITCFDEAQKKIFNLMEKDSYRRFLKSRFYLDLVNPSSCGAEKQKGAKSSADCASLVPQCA
MrgX1 agonist: activates human MrgX1 receptor signaling. Q96LB2. MrgX1-HEK293 cells, Fluo-4 calcium fluorescence, agonist mode; hits give high values. B-score at 10 µM. 310,000 compounds, 0.44% hits. AID 588627;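 active = calcium response B-score plate-corrected fluorescence ratio at least 3 library SD, with starting fluorescence B-score inside 5 SD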
Target sequence (Q96LB2 whole entry, looked up): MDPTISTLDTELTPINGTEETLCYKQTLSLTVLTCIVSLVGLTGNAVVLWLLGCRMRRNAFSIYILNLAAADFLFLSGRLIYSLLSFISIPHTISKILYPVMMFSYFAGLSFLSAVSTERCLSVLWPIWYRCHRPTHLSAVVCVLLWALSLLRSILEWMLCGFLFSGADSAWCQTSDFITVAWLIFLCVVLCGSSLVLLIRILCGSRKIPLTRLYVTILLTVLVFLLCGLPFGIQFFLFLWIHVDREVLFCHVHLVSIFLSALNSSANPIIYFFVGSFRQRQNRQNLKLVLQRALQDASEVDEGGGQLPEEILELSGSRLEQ
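Test system: HEK293 cells stably expressing human MrgX1 receptor; Input: fifteen thousand cells per well; Dosing: compound delivered in addition one of three; Schedule: overnight seeding, then 1 h dark dye loading; Technique: Fluo-4 NW calcium fluorescence; Measure: B-scored fluorescence response ratio; Controls: positive and negative controls per plate.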
MrgX1 PAM: allosterically activates human MrgX1 receptor signaling. Q96LB2. 310,000 compounds, 0.63% hits. MrgX1-HEK293, Fluo-4 calcium flux, FDSS; hits give high values. B-score at 10 µM. AID 588675;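 active = plate-corrected calcium response at least 3 library SD above typical, normal starting fluorescence, not activating the receptor alone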;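 also: compound read alongside a low EC10 to EC30 dose of BAM8-22 agonist; peak minus trough fluorescence over baseline measured at the second addition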
MrgX1 antagonist: antagonists of human MrgX1 receptor | B-score at 10 µM | Q96LB2 | MRGX1-HEK293 calcium flux, Fluo-4, BAM8-22 antagonism; hits give low values | AID 588676 | 310,000 compounds, 1.3% hits;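 active = calcium-response B-score plate-corrected more than 3 library SD below zero, starting fluorescence within 5 deviations, no agonist response on first addition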;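 also: peak minus trough fluorescence over baseline after final BAM8-22 challenge near maximal dose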
RGS4 pot: RGS4 potentiation or activation; HEK293 M3R/inducible RGS4, carbachol calcium flux Fluo4; hits give low values; B-score at 10 µM; 310,000 compounds, 0.92% hits; AID 463111;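 active = B-score of the integrated calcium signal more than 4 SD below the library mean, with starting fluorescence not abnormally high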;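 also: negative B-score means reduced calcium response which marks RGS4 activation or potentiation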
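Material: Inducible-RGS4 HEK293 cells carrying M3 receptor; also added: carbachol at ECmax as muscarinic agonist stimulus; incubation: compound preincubation 20 min at room temperature before agonist; signal: Fluo4-AM (2 µM) calcium-flux fluorescence, kinetic read; measure: integrated calcium ratio converted to B score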
* marks the source's active call; other numbers are inactive results; i = inactive; / = no result given; ! = not active in a repeat.

SMILES | RGS4 block | MrgX1 agonist | MrgX1 PAM | MrgX1 antagonist | RGS4 pot
Cc1ccc(NC(=O)C2(c3ccccc3)CCOCC2)c([N+](=O)[O-])c1 | i | i | i | i | i
Clc1ccc(CSc2nnc(-c3sccc3-n3cccc3)o2)cc1 | i | i | i | -4.8* | i
COc1cccc(Cl)c1NC(=O)N1CCc2c([nH]c3ccccc23)C1C(F)(F)F (configuration not stated) | i | i | i | i | i
COc1ccc(CNC(=O)C2CCC(CNc3nc(=S)[nH]c4ccccc34)CC2)cc1 (configuration not stated) | i | i | 12* | i | i
COc1ccc(-c2nnc(SCc3cc(C)cc(C)c3)o2)cc1 | i | i | i | i | -7.2*
Cc1nn(-c2ccccc2)c(Cl)c1/C=C1/C(=N)N2N=C(C(C)C)SC2=NC1=O | i | i | 9.6* | i | i
CCc1nnc(NC(=O)CCC(=O)NCCc2ccc(OC)c(OC)c2)s1 | i | i | i | i | i
O=C(NC1CCCCC1)C(c1ccccn1)N(C(=O)Cc1cccs1)c1ccc(Cl)cc1 (configuration not stated) | i | 37* | i | i | i
COc1ccccc1C(C#N)N1N=C(C)CC1c1ccccc1 (configuration not stated) | i | 28* | i | i | i
C=CCOC(=O)C1=C(C)NC(SCC(N)=O)=C(C#N)C1c1ccc(C)cc1 (configuration not stated) | i | i | i | i | i
CCOC(=O)C1=C(CC)Nc2ccccc2N=C1NC(=O)c1ccc(S(=O)(=O)N2CCCC2)cc1 | i | i | i | i | i
CCC(=O)N1CCC2(CC1)Oc1ccc(Cl)cc1C(=O)C21CC(c2ccc(Cl)cc2)=NO1 (configuration not stated) | i | i | i | i | i
COc1cccc(-c2nc(C(=O)NCC3CCCO3)cc3c2[nH]c2ccccc23)c1 (configuration not stated) | i | i | i | i | -7.2*
Cc1ccc(CNC(=O)c2ccc(Cn3nc(C)c(Cl)c3C)o2)cc1 | i | i | i | i | i
O=C(N/N=C/c1ccc([N+](=O)[O-])s1)c1ccccc1Br | i | i | i | -5.3* | i
COc1ccc(/C=C2\SC(=S)N(NS(=O)(=O)c3ccccc3)C2=O)c(OC)c1 | i | i | i | -8.7* | -7.5*
CCCCC(=O)Nc1nc2c(s1)COc1ccccc1-2 | i | i | i | i | i
CCN(CC)S(=O)(=O)c1cc(NC(=O)COc2ccc(C#N)cc2OC)ccc1C | i | i | i | -6.8* | i
CSc1ccc2c(c1)C(N1CCN(C)CC1)Cc1ccccc1S2 (configuration not stated) | i | i | i | i | -7.4*!
Cc1ccc(NC(=O)C2CCCN2S(=O)(=O)c2ccc3c(c2)n(C)c(=O)c(=O)n3C)cc1C (configuration not stated) | i | i | i | i | -7*
CCC1=NN(C(=O)c2ccc(Br)cc2)C(O)(c2ccccc2)C1 (configuration not stated) | i | 30* | i | i | i
Cc1cc(=O)oc2cc(OCC(=O)OCC(=O)N(C)C3CCS(=O)(=O)C3)ccc12 (configuration not stated) | i | i | i | i | i
CC/C(=N\Nc1ccc([N+](=O)[O-])cc1)c1ccccc1 | i | i | i | i | i
N#CCC(=O)N1CCN(C=O)CC1 | i | i | i | -5.5* | i
CCOC(=O)c1ccc(Nc2c(OCC)c(=O)c2=O)cc1 | i | i | i | i | i
SMILES | RGS4 block | MrgX1 agonist | MrgX1 PAM | MrgX1 antagonist | RGS4 pot
CCOc1ccc(C(C(=O)NC2CCCC2)N(Cc2ccccc2)C(=O)c2nsc(Cl)c2Cl)cc1 (configuration not stated) | i | i | i | i | -7.2*
O=C(Cc1ccccc1F)OCN1C(=O)c2ccccc2C1=O | i | i | i | i | i
COc1ccc(Cl)cc1NC(=O)c1c(-c2ccccc2)noc1C | i | i | i | i | i
Cc1ccc(C)c(N2CCN(C(=O)C3CCN(c4nc(C)cc(C)n4)CC3)CC2)c1 | i | i | i | i | i
Cc1ccc(C(=O)N/C(=C/c2ccc(-c3ccc([N+](=O)[O-])cc3)o2)C(=O)NCCCN(C)C)cc1 | i | 45* | i | i | i
CC1=C(C#N)c2nc(N)c(C#N)c(C)c2/C1=C\c1ccc(C)cc1 | i | i | i | -5.9* | i
Cc1ccccc1-c1nc(CN(Cc2c(C)nn(C)c2C)C2CC2)c(C)o1 | i | i | i | i | i
CN(C)/C=C1\C(=O)N(c2ccc([N+](=O)[O-])cc2)N=C1c1ccccc1 | i | 50* | i | i | i
CCn1c(=O)c2c(nc(SCC(=O)NC3CCCC3)n2C)n(C)c1=O | i | i | i | i | i
Cc1csc(-c2cnn(-c3ccccc3)c2NC(=O)c2ccc(C(F)(F)F)cc2)n1 | i | i | i | i | i
N#C/C(=C(/O)CSc1nnc(Cc2cccs2)n1C1CCCCC1)c1nc2ccccc2[nH]1 | i | i | i | i | i
COc1ccc(Cl)cc1C(=O)NNC(=S)NC(=O)c1cc(-c2ccccc2)nc2ccccc12 | i | i | i | -6.5* | -9.8*
COc1ccccc1NC(=O)CCN1C(=O)C2CC=CCC2C1=O (configuration not stated) | i | i | i | i | i
O=C(c1ccc(Cl)cc1)N1CCC(O)(CSc2ccc(Cl)cc2Cl)CC1 | i | i | i | i | i
Cc1ccc2c(c1)N(CC(=O)NC1CCCCCC1)C(=O)c1cccnc1O2 | i | i | i | i | i
N#C/C(=C\c1ccc(OCc2ccc(Br)cc2)cc1)C(=O)Nc1cccc(C(=O)O)c1 | i | i | i | i | i
CCOCCCNC(=O)CN1C(=O)NC(Cc2c[nH]c3ccccc23)C1=O (configuration not stated) | i | i | i | i | i
Cc1ccc(N2C(=O)CC(Sc3nc(C)cc(C)n3)C2=O)cc1 (configuration not stated) | i | i | i | i | i
CCCN(CC(=O)Nc1ccccc1C)C(=O)c1ccc(C)c(S(=O)(=O)N2CCCCC2)c1 | i | i | i | -5.4* | i
CC1(C)CC(=O)C(C2=NC3(CCCCC3)Cc3ccccc32)=C(O)C1 | i | i | i | i | i
Cc1cc(/C=N\NC(=O)CC(=O)NC2CCCCC2)c(C)n1-c1ccc(Cl)c(Cl)c1 | i | i | i | i | i
O=[N+]([O-])c1cccc(S(=O)(=O)N/N=C/c2ccc(O)cc2)c1 | i | i | 6.6* | i | i
Cc1ccc(C(=O)N/C(=C\c2cccc([N+](=O)[O-])c2)C(=O)Nc2cccc(C(=O)O)c2)cc1 | i | i | i | i | i
CCN(CC(=O)Nc1c(F)cccc1F)C(=O)c1ccc2c(c1)OCCO2 | i | i | i | i | i
